Test results from ChEMBL document CHEMBL2176883, “Aminopiperidine sulfonamide Cav2.2 channel inhibitors for the treatment of chronic pain” (J Med Chem, 2012).

Assays:
[1] = Plasma concentration in vagotomized dog at 10 mg/kg, iv after 90 mins; type: ADME, organism-based, Canis lupus familiaris; design: dose 10 mg/kg, route intravenous
Outline: (§1)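 Anesthetized, vagotomized dogs; intravenous infusion in sequential rising doses of 1, 3 and 10 mg/kg (cumulative); plasma exposure sampled at indicated time points, n = 3.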

Rattus norvegicus [2] = assay: Analgesic activity in rat SNL neuropathic pain model assessed as reversal of mechanical allodynia at 30 mg/kg, po after 1 hr; type: functional
Mus musculus [3] = assay: Antinociceptive activity in Cav2.2 deficient mouse assessed as reversal of complete Freund's adjuvant-induced pain at 30 mg/kg, po after 2 hrs; type: functional
Mus musculus [4] = assay: Antinociceptive activity in Cav2.2 expressing wild type mouse SNL neuropathic pain model assessed as reversal of mechanical allodynia at 30 mg/kg, po after 2 hrs; type: functional
Outline: (§2)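 Cav2.2+/+ and Cav2.2−/− mice underwent spinal nerve ligation, then got a single 30 mg/kg oral dose. Mechanical allodynia was scored 2 h postdose.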

Rattus norvegicus [5] = assay: Antinociceptive activity in po dosed rat assessed as reversal of complete Freund's adjuvant-induced pain after 3 hrs; type: functional, organism-based
Outline: (§3)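 In the rat CFA inflammatory pain model, compound was given orally at 30 mg/kg and allodynia was read at 1 and 3 h postdose. Average % reversal = (postdose − predose)/(preinjury − predose) for each rat, n = 6. Plasma exposure at 3 h was measured in satellite rats (n = 2).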

Cav1.2 = Cav1.2 (Homo sapiens, UniProt Q13936); assay: Inhibition of Cav1.2 assessed as inhibition of calcium flux at 1 uM by cell based FLIPR assay
Sequence of Cav1.2 (Q13936 whole entry): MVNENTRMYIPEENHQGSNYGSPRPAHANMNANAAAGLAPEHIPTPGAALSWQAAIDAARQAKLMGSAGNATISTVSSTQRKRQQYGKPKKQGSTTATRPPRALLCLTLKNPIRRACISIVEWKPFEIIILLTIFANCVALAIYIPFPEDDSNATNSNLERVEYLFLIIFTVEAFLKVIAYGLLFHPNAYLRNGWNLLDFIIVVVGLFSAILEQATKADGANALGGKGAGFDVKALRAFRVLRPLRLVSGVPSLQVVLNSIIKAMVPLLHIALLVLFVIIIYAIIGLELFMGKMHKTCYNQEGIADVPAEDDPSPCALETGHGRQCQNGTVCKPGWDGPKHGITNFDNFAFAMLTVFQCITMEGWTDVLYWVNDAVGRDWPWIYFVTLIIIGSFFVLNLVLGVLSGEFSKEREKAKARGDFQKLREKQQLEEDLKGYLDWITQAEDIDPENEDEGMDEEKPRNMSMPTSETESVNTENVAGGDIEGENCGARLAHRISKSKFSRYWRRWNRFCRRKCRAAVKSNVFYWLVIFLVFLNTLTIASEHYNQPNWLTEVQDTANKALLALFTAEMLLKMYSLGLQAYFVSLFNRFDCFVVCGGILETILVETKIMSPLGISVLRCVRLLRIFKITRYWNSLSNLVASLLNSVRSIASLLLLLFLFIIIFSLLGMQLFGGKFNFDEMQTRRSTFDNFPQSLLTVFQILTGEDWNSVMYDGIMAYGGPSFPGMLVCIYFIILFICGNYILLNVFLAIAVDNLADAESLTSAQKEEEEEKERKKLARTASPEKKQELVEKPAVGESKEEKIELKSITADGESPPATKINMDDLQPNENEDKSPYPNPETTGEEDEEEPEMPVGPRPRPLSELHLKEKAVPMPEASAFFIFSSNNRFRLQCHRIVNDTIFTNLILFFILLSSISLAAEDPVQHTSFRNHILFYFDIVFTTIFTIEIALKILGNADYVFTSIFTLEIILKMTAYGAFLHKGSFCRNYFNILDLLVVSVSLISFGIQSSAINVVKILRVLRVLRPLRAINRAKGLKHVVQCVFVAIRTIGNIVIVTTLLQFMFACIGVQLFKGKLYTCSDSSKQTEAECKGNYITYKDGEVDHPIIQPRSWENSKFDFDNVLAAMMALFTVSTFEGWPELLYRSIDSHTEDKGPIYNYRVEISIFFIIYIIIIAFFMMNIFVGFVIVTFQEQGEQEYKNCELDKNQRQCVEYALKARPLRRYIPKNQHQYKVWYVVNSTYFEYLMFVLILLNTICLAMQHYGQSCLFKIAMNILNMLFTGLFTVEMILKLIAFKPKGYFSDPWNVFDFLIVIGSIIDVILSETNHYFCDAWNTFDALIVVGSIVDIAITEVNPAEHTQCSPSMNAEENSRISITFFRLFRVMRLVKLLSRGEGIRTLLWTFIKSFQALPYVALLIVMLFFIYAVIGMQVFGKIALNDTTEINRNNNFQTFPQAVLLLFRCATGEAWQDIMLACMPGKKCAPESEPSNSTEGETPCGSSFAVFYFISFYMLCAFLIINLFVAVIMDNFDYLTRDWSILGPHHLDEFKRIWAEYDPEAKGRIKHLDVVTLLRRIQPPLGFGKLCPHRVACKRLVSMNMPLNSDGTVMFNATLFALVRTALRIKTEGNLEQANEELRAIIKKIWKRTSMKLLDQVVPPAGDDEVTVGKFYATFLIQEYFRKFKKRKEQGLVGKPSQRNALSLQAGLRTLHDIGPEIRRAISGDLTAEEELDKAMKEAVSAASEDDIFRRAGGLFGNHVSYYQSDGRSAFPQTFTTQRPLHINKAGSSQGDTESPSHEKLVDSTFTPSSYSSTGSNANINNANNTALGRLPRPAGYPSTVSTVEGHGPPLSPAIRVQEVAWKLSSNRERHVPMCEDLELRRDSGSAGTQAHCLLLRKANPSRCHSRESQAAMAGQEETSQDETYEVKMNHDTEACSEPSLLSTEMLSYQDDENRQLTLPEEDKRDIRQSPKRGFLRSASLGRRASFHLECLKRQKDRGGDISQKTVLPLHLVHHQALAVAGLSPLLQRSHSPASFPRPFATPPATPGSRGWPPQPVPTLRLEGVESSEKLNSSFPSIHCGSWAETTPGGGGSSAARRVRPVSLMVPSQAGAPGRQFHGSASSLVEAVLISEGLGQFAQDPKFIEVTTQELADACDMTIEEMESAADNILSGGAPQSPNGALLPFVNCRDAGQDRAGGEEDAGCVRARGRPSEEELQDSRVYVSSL
Outline: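 Cav1.2 counterscreen using a related calcium-influx FLIPR assay, run as % inhibition at single concentrations or as a titration.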

[6] = Metabolic stability in rat liver microsomes assessed as compound remaining at 1 uM after 1 hr; type: ADME, Microsome; settings: read-out: Stability
Outline: (§4)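 Compound at 1 μM was incubated with human or rat liver microsomes (1 mg/mL) for 1 h, and the percentage of parent remaining was determined.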

Brain = assay: Drug metabolism in Sprague-Dawley rat assessed as 3-trifluoromethylbenzenesulfonamide level in brain at 10 mg/kg, po after 8 hrs; type: ADME, organism-based; design: dose 10 mg/kg, route oral; settings: in vivo
Outline: (§5)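 Male Sprague-Dawley rats were given a 10 mg/kg oral dose. Parent and metabolite concentrations were measured in whole blood and brain over time, including 8 h postdose.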

[7] = Plasma concentration in rat complete Freund's adjuvant-induced pain model at 10 mg/kg, po after 3 hrs; type: ADME, organism-based; design: dose 10 mg/kg, route oral
Outline: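 Separate CFA-treated rats given single oral 10 mg/kg dose; plasma exposure measured 3 h after dosing.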

Canis familiaris [8] = assay: Cardiotoxicity in vagotomized dog assessed as mean arterial pressure at 1 to 10 mg/kg, iv up to 90 mins; type: toxicity, organism-based, Canis lupus familiaris, Artery; design: dose 1-10 mg/kg, route intravenous; settings: in vivo, 1.5 h
Outline: (§6)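 Anesthetized, vagotomized dogs received an intravenous infusion in sequential rising cumulative doses of 1, 3 and 10 mg/kg. MAP, HR, QRS, PR and QTc were monitored, with plasma exposure sampled at the indicated time points (n = 3).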

[9] = target: T1, Voltage-dependent N-type calcium channel subunit alpha-1B (Homo sapiens, UniProt Q00975); assay: Inhibition of human Cav2.2 expressed CBK cells assessed as inhibition of channel current at <1 uM at holding membrane potential -40 mV by conventional patch clamp electrophysiology assay
Outline: (§7)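 Cav2.2 current block was measured at a depolarized (−40 mV) or hyperpolarized (−90 mV) potential. At −40 mV, n = 2, 3, 4 and 1 at 0.3, 1, 3 and 10 μM. At −90 mV, n = 4 and 6 at 3 and 10 μM. Values are mean ± SEM.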
Target sequence in this assay (Q00975 whole entry, looked up): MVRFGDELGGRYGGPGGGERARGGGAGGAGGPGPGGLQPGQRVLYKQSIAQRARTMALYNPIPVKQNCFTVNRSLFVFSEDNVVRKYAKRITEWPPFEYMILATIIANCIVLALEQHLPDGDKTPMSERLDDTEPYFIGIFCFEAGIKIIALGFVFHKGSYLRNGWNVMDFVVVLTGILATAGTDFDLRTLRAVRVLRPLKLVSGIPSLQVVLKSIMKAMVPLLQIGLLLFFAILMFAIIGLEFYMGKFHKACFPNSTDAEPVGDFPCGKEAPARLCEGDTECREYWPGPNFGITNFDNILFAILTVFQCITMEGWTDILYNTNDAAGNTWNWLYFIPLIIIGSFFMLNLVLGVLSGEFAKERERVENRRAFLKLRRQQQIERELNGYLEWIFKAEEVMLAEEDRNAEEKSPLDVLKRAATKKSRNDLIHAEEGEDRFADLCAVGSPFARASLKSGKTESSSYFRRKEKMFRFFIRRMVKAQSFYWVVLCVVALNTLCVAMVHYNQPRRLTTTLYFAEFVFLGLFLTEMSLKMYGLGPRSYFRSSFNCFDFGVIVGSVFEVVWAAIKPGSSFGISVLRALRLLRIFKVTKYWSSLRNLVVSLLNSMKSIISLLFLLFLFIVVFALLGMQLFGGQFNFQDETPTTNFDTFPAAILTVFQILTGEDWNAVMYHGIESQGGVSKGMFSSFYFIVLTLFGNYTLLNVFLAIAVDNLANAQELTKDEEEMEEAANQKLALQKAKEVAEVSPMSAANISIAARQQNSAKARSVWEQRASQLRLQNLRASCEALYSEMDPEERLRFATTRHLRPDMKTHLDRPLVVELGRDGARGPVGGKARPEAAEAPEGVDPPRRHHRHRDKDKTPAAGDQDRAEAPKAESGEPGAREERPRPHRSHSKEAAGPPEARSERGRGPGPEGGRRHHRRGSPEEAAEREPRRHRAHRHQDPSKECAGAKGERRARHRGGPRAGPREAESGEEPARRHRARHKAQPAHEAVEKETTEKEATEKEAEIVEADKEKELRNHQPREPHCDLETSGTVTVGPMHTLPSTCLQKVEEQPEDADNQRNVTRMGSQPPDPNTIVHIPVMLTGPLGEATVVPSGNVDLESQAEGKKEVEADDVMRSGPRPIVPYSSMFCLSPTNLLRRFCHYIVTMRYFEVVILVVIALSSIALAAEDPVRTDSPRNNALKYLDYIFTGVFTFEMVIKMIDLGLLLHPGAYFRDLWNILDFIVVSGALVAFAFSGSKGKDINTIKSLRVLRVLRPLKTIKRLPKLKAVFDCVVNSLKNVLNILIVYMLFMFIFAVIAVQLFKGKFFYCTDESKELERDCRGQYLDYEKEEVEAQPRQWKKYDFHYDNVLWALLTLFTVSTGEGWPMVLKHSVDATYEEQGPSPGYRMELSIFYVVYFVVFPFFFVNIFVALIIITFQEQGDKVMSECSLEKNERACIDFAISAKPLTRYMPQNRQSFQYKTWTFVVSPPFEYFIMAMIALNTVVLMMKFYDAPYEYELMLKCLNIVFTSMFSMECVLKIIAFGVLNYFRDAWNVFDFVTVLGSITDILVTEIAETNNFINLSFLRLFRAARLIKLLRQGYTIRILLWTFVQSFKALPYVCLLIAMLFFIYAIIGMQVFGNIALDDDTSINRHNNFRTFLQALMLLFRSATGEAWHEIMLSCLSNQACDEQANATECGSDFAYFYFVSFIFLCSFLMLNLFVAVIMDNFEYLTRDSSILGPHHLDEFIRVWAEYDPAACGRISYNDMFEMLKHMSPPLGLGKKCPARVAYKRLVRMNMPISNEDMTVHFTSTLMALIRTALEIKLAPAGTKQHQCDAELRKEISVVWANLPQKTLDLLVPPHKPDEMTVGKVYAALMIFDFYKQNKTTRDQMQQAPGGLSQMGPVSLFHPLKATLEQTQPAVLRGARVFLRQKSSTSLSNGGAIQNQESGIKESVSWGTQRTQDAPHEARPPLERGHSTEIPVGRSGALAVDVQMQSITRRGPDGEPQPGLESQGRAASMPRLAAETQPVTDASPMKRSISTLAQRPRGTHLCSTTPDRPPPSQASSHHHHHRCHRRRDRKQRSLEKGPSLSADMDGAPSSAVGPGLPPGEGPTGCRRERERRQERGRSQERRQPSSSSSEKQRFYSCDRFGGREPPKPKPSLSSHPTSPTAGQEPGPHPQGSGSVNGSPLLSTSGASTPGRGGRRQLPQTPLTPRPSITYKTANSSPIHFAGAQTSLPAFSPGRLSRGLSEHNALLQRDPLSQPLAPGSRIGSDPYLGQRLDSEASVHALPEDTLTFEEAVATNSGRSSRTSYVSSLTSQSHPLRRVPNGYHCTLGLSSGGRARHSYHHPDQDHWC

[10] = Metabolic stability in human liver microsomes assessed as compound remaining at 1 uM after 1 hr; type: ADME, Microsome; settings: read-out: Stability; outline: as §4
[11] = Half life in rat at 3 mg/kg, po and 1 mg/kg, iv; type: ADME, organism-based; settings: in vivo
Outline: (§8)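 Rat pharmacokinetics from iv and po arms: 0.6 mg/kg iv with 1.8 mg/kg po, or 1 mg/kg iv with 3 mg/kg po. AUC was normalized to po dose (μM·h·kg/mg). Clearance (mL/min/kg) and half-life come from the iv arm, and F% is oral bioavailability.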

[12] = target: T1, Voltage-dependent N-type calcium channel subunit alpha-1B; assay: Inhibition of human Cav2.2 expressed CBK cells assessed as inhibition of channel current at 10 uM at holding membrane potential -90 mV by conventional patch clamp electrophysiology assay; outline: as §7
Target sequence in this assay (Q00975 whole entry, looked up): as above

[13] = Plasma concentration in vagotomized dog at 3 mg/kg, iv after 60 mins; type: ADME, organism-based, Canis lupus familiaris; design: dose 3 mg/kg, route intravenous; outline: as §1
Canis familiaris [14] = assay: Cardiotoxicity in vagotomized dog assessed as heart rate at 1 to 10 mg/kg, iv up to 90 mins; type: toxicity, organism-based, Canis lupus familiaris; design: dose 1-10 mg/kg, route intravenous; settings: in vivo, 1.5 h; outline: as §6
[15] = Fraction unbound in rat plasma; type: ADME, cell-free
Liver microsomes = assay: Drug metabolism in rat liver microsomes assessed as assessed as 3-trifluoromethylbenzenesulfonamide level level; type: ADME, Microsome
Canis familiaris [16] = assay: Cardiotoxicity in vagotomized dog assessed as PR interval at 1 to 10 mg/kg, iv up to 90 mins; type: toxicity, organism-based, Canis lupus familiaris; design: dose 1-10 mg/kg, route intravenous; settings: in vivo, 1.5 h; outline: as §6
[17] = Plasma concentration in rat complete Freund's adjuvant-induced pain model at 30 mg/kg, po after 3 hrs; type: ADME, organism-based; design: dose 30 mg/kg, route oral
Outline: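 Satellite rats in CFA inflammatory pain study, 30 mg/kg po; plasma exposure (μM) at 3 h, n = 2, standard deviation.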

[18] = Plasma clearance in rat at 3 mg/kg, po and 1 mg/kg, iv; type: ADME, organism-based; outline: as §8
Rattus norvegicus [19] = assay: Antinociceptive activity in rat assessed as reversal of complete Freund's adjuvant-induced pain at 30 mg/kg, po after 1 hr; type: functional; outline: as §3
[20] = Plasma concentration rat at 100 mg/kg, po after 3 hrs; type: ADME, organism-based; design: dose 100 mg/kg, route oral
Outline: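 Rat rota-rod motor coordination study; single 100 mg/kg oral dose; plasma and brain exposure determined 3 h postdose.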

[21] = Fraction unbound in human plasma; type: ADME, cell-free
[22] = target: T1, Voltage-dependent N-type calcium channel subunit alpha-1B; assay: Inhibition of Cav2.2 expressed HEK293 cells assessed as inhibition of calcium flux by FLIPR assay in presence of 30 mM of potassium; type: cell-based
Outline: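 Calcium influx was read with a calcium-sensitive dye on FLIPR Tetra in CBK cells expressing α1B-1, α2-δ and β3a with Kir2.3. Cells were preincubated with compound in 30 mM K+, then channels were opened by 1:1 addition of 140 mM K+ solution. Compounds were screened at 1 μM, then titrated over 10 points (0.001–30 μM) in quadruplicate, mean ± SD. Values are averages of n ≥ 3.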
Target sequence in this assay (Q00975 whole entry): as the sequence (Q00975 whole entry, looked up) above

Blood = assay: Drug metabolism in Sprague-Dawley rat assessed as 3-trifluoromethylbenzenesulfonamide level in blood at 10 mg/kg, po after 8 hrs; type: ADME, organism-based; design: dose 10 mg/kg, route oral; settings: in vivo; outline: as §5
hERG = hERG (Homo sapiens, UniProt Q12809); assay: Displacement of [35S]-MK-0499 from human ERG at 10 uM; settings: probe [35S]-MK-0499
Outline: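 hERG binding was measured as displacement of 35S-labeled MK-0499 at single test concentrations.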

Rattus norvegicus [23] = assay: Antinociceptive activity in rat assessed as reversal of complete Freund's adjuvant-induced pain at 30 mg/kg, po after 3 hrs; type: functional; outline: as §3
Mus musculus [24] = assay: Antinociceptive activity in Cav2.2 deficient mouse SNL neuropathic pain model assessed as reversal of mechanical allodynia at 30 mg/kg, po after 2 hrs; type: functional; outline: as §2
[25] = Drug level rat brain at 100 mg/kg, po after 3 hrs; type: ADME, organism-based; design: dose 100 mg/kg, route oral; settings: read-out: Drug uptake
Outline: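 Rats were dosed orally at 100 mg/kg, motor coordination was tested on a rota-rod 3 h later, and plasma and brain exposure were then measured.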

[26] = Oral bioavailability in rat at 3 mg/kg; type: ADME, organism-based; settings: in vivo; outline: as §8

concentration at 1.5 h [1]: 20.4 µM
remaining at 1 h, 1 µM [6]: 40%
Drug metabolism (Brain): Active
concentration at 3 h [7]: 1.66 µM
inhibition [9]: > 50%
remaining at 1 h, 1 µM [10]: 30%
half-life [11]: 1.3 h
inhibition [12]: 43%
concentration at 1 h [13]: 5.79 µM
fraction unbound [15]: 0.02
Drug metabolism (Liver microsomes): Active
concentration at 3 h [17]: 1.6 µM
clearance [18]: 35 mL/min/kg
concentration at 3 h [20]: 9.5 µM
fraction unbound [21]: 0.014
IC50 [22]: 0.56 µM
Drug metabolism (Blood): 6.1 µM
concentration at 3 h [25]: 11.9 µM
bioavailability [26]: 99%
SMILES: CS(=O)(=O)c1ccc(F)cc1C(=O)N1CCC(N(C2CC2)S(=O)(=O)c2cccc(C(F)(F)F)c2)CC1
Activity (Rattus norvegicus [2]): 65%
Activity (Mus musculus [3]): 4%
Activity (Mus musculus [4]): 38%
Activity (Rattus norvegicus [5]): Dose-dependent effect
inhibition at 1 µM (Cav1.2): 18%
Activity (Canis familiaris [8]): Non-toxic
Activity (Canis familiaris [14]): Non-toxic
Activity (Canis familiaris [16]): Non-toxic
Activity (Rattus norvegicus [19]): 66%
inhibition at 10 µM (hERG): 32%
Activity (Rattus norvegicus [23]): 57%
Activity (Mus musculus [24]): 9%
